# NALP3 yeast inh = NALP3 inflammasome inhibitors in reconstituted yeast, primary screen, luminescence, uHTS; Yeast reconstituted NLRP3/ASC/caspase-1, beta-gal luminescence, 24 h; inhibition, % at 10 µM; 330,000 tested, 0.39% active; AID 2825, 2010;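 active = inhibition of 50% or more; inactive = inhibition below 50%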;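 also: plate controls were induced DMSO wells for no effect and uninduced yeast grown without galactose for full effect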
# PolyA inh = polyadenylation inhibitors in yeast reporter cells, primary screen, luminescence, S. cerevisiae | 300,000 tested, 0.02% active | S. cerevisiae SKY197-pL101 polyadenylation reporter, beta-gal luminescence; efflux-impaired pdr1/pdr3 knockout yeast; score 100 = 6 SD above DMSO | activity score, % at 12 µM;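 active = lowest replicate activity score at least 50, where 100 means six control SD above control mean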;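 also: yeast exposed to compound for 9 h at 30 °C; higher score means more reporter readthrough which indicates perturbed polyadenylation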
# IMP-1 inhibitor = IMP-1 metallo-beta-lactamase inhibitors, primary screen, biochemical, epi-absorbance readout, Pseudomonas aeruginosa enzyme | purified IMP-1, nitrocefin hydrolysis, epi-absorbance fluorescence | 290,000 tested, 0.45% active | metallo-beta-lactamase IMP-1 (Pseudomonas aeruginosa) | inhibition, % at 5.6 µM | AID 1556, 2009;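 active = inhibition above the mean plus 3 SD of all compounds in the same screening run, cut at about 4.5% in these data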;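 also: 0% = IMP-1 with DMSO and 100% = DMSO wells lacking enzyme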
#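 System: purified IMP-1 / Input: IMP-1 dispensed at 0.2 nM / Medium: 50 mM HEPES pH 7.1, 50 µM ZnSO4, 0.05% Brij 35 / Timing: 15 min enzyme–compound preincubation, then 25 min nitrocefin reaction, 25 °C / Technique: plate fluorescence quenching by hydrolysis product, ex 480/em 530 nm / Repeats: singlicate testing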
# Mot1-301 SUMO = yeast Mot1-301 growth rescue at high temperature, primary screen, SUMOylation pathway inhibitor project, S. cerevisiae, ATP luminescence, 38.5C; S. cerevisiae Mot1-301 growth rescue; percent above DMSO median, 100 means doubled; 320,000 tested, 1% active; AID 2716, 2010; growth rescue, % at 18.8 µM;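 active = every valid replicate shows activation above 250% relative to neutral control wells; inactive = the rest, any valid replicate at or below 250%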;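 also: OY570 slx delta 5 strain wells were the positive control but not used for scaling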
# NALP1 yeast inh = NALP1 inflammasome inhibitors in reconstituted yeast, colorimetric, S. cerevisiae, triplicate retest. AID 2071, 2009. 280,000 tested, 0.61% active. inhibition, % at 10 µM. S. cerevisiae NALP1/ASC/caspase-1 growth, X-gal OD620, 72 h; in the data active = inhibition mostly above about 24%, no sharp cut-off; inactive = mostly below about 32%
# VIM-2 inhibitor = VIM-2 metallo-beta-lactamase inhibitors, primary screen, biochemical, epi-absorbance readout, Pseudomonas aeruginosa enzyme; purified VIM-2, nitrocefin hydrolysis, epi-absorbance fluorescence; inhibition, % at 5.6 µM; 290,000 tested, 0.89% active; AID 1527, 2009;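 active = inhibition above the mean of all tested compounds plus 3 SD, cutoff set per screening run, cut at about 7.5% in these data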;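 also: red hydrolysis product quenches plate fluorescence so inhibitors raise well fluorescence; 0% = enzyme with DMSO and 100% = DMSO without enzyme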
# Numbers without * were called inactive; x = not tested or not shown. Shown are actives, neighbours in structure and some others; about 2.9% of the full set was active somewhere.
SMILES,NALP3 yeast inh,PolyA inh,IMP-1 inhibitor,Mot1-301 SUMO,NALP1 yeast inh,VIM-2 inhibitor
O=C(NCC(c1cccs1)N1CCOCC1)c1ccccc1NS(=O)(=O)c1ccc(Cl)c([N+](=O)[O-])c1 (stereo not drawn),1,3,0,-24,22,-2
O=C(CN1CCCC1)N1CCCc2c1c(=O)oc1ccc(OCc3ccccc3)cc21,7,5,-4,-3,29*,-2
C=CCSc1nc2ccccc2c(=O)n1C1CCOC(C)(C)C1 (stereo not drawn),23,8,-3,-1,-8,-5
O=C(NC1=NCCS1)c1sc2cc(Cl)cc(Cl)c2c1Cl,27,-38,-4,4,38,-1
CCOc1ccc(-n2c(C)nc3cc(C(=O)NCCCN4CCOCC4)ccc32)cc1,20,-3,0,18,26*,-2
COc1cccc(N=Cc2c(O)c3ccccc3oc2=O)c1,14,4,0,-7,-19,1
CCCCN(CC)S(=O)(=O)N1CCC(C(=O)NCCCN2CCOCC2)CC1,2,-14,6.6*,-8,-17,-1
COc1ccc(-c2cc(C#N)nc(N3CCN(C)CC3)n2)cc1,18,0,-1,-6,19,7
Nc1c(Cl)ncnc1N/N=C/c1ccc2ccccc2n1,x,x,-5,2,44,-4
O=C1c2ccccc2C(=O)N1Nc1ccc([N+](=O)[O-])cc1[N+](=O)[O-],29,0,4.5*,15,19,-1
C/C(N)=C(/C#N)C(=O)CSc1nnc(Nc2c(C)cccc2C)s1,3,2,-2,337*,3,-2
O=Cc1ccc(O)c2ncccc12,35,-17,-3,x,82*,-2
CC(=O)Nc1cccc(NC(=O)c2cc(-c3cccnc3)nc3ccc(Br)cc23)c1,-1,10,5.2*,-4,22,0
C[C@H](CCC(=O)O)[C@H]1CC[C@H]2[C@@H]3CC[C@@H]4C[C@H](O)CC[C@]4(C)[C@H]3C[C@H](O)[C@]12C,-10,34,x,422*,x,x
CC1(c2ccc3ccccc3c2)NC(=O)N(CC(=O)NCC(C)(C)N2CCOCC2)C1=O (stereo not drawn),2,2,x,-6,x,x
COCCN(C(=O)c1cc(S(=O)(=O)N2CCCCC2)ccc1Cl)c1c(N)n(CC(C)C)c(=O)[nH]c1=O,5,x,x,x,x,x
CN(CC(=O)Nc1ccccc1C(F)(F)F)C(=O)CSCc1ccccc1,4,-20,x,-19,x,x
COc1ccc(C(=O)NCCS(=O)(=O)N2CCc3ccccc3C2)cc1,19,-13,x,530*,x,x
CC1CCCN(CCCOc2ccc(Cl)cc2Br)C1 (stereo not drawn),21,-37,0,482*,50*,-1
CCc1ccc(S(=O)(=O)/N=C2\C=C(Nc3ccc(C(=O)O)cc3)C(=O)c3ccccc32)cc1,30,-2,-7,-21,-10,0
COCc1ccc(CN2CCC(n3nccc3NC(=O)C(OC)c3ccccc3)CC2)o1 (stereo not drawn),5,8,-1,1,2,0
CCN(CC(=O)Nc1ccc2c(c1)OCCO2)Cc1cc(=O)n2ccsc2n1,-3,2,-4,-17,6,-5
O=C(c1ccccc1)c1ccc(OCCOCCN2CCN(Cc3ccccc3)CC2)cc1,17,-23,-4,x,38*,-3
CCOc1ccc2nc(N3CCCC(C(=O)N4CCN(CC)CC4)C3)sc2c1 (stereo not drawn),8,15,-3,-9,34*,-1
O=C(CN1C(=O)NC2(CCCCCC2)C1=O)NCCc1ccccc1,14,x,x,4,x,x
Cc1cccc2sc(N(CCCN(C)C)C(=O)c3sc4ccccc4c3Cl)nc12,23,x,-2,-7,54*,-1
